Source: PubChem BioAssay
Activity calls are given as the source filed them.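 Rule for the calls, unless noted: active = NADPH fluorescence slope more negative than the mean of all samples by about 3 SD, 99.7% confidence; inactive = the rest.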

Assays:
[1] = inhibitors of TNFa-induced NFkB p65 translocation, primary screen, imaging, HUVEC, MLSMR starter and 10KST1 sets (AID 438;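 active = inhibition above 20% together with a positive visual image hit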;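 note: compound added about 3h40 before a 20 min TNFalpha stimulation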;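 for inhibition: signal is the nuclear over cytoplasmic p65 intensity ratio per well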); settings: HUVEC TNFa-induced p65 nuclear translocation; cell count: measured here: nuclei count (cytotoxicity indicator), at 2.08 µM; inhibition: at 2 µM, stronger effect = higher value, 0% TNFa-plus-vehicle, 100% no-TNFa wells
[2] = endothelial E-selectin expression blockers – imaging, HUVEC, immunofluorescence, MLSMR starter and 10KST1 sets, primary screen (AID 487;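 active = visually confirmed hit in the image check and inhibition above 20%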;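 for inhibition: signal is fraction of cell area covered by stained E-selectin grains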;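 for nuclei count: 100% = median nuclei count of all wells on the same plate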); settings: HUVEC TNFalpha-induced E-selectin immunofluorescence imaging, at 2 µM; inhibition: stronger effect = higher value; nuclei count: measured here: cell number, toxicity
[3] = Primary imaging screen for DUSP6 inhibitors that restore phospho-Erk in transfected HeLa cells, chemical complementation (AID 609;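 active = compounds giving at least 50% inhibition in the cell-based MKP-3 phosphatase rescue imaging test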;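 for inhibition: phospho-Erk level distribution per well compared with pooled transfected vehicle control wells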); settings: HeLa MKP-3 transfected, phospho-Erk imaging KS statistic, at 10 µM, cells stimulated with TPA for 15 min
[4] = biological target: Dual specificity protein phosphatase 6 (Homo sapiens) (UniProt Q16828); assay: as above; settings: HeLa MKP-3 transfected, phospho-Erk imaging KS statistic; at 10 µM; stronger effect = higher value; cells stimulated with TPA for 15 min
[5] = biological target: Voltage-gated potassium channel subunit beta-2 (Rattus norvegicus) (UniProt P62483); assay: inhibitors of rat Kvbeta2 reductase activity – biochemical, NADPH fluorescence, primary screen (AID 622;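 active = fluorescence slope higher than the sample average by over 3 SD, cut at about -0.22 in these data, passing the limit was not always enough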;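 note: slope of raw intensity against log time taken from 70 to 1610 s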); settings: recombinant KvBeta, 4-cyanobenzaldehyde reduction, at 10 µM, stronger effect = higher value
[6] = biological target: Voltage-gated potassium channel subunit beta-2 (Rattus norvegicus) (UniProt P62483); assay: enhancers of rat Kvbeta2 NADPH turnover – biochemical, NADPH fluorescence, primary screen (AID 623); settings: Recombinant KvBeta, NADPH fluorescence decrease slope, 10 min; at 10 µM; stronger effect = lower value;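 note: fluorescence intensity change per second fitted from 20 to 320 s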
[7] = biological target: Alpha-2C adrenergic receptor (Homo sapiens) (UniProt P18825); assay: compounds altering alpha2C-coupled GIRK flux – cell-based, HEK293 alpha2C/GIRK1/2, thallium flux, primary screen (AID 624;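 active = fluorescence slope after compound addition differing from the mean of all screened samples at 99.7% confidence, in either direction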;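 note: slope of fluorescence ratio to pre-addition baseline per second over 15 to 24 s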); settings: thallium flux BTC fluorescence, at 10 µM, actives lie on both sides
[8] = inhibitors of larval lipid processing in zebrafish, primary screen, whole organism, PED6 fluorescence, gall bladder and intestine (AID 686;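 active = a full or partial loss of lipid-probe fluorescence in the fish gall bladder, intestine or both, judged by eye; inactive = no fluorescence loss, or compound toxic to the fish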;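 note: larvae 5 to 7 days old with five fish per well; signal comes from phospholipase A2 cleavage of quenched PED6 carried via bile; overnight exposure to compound and PED6 before scoring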); settings: Zebrafish larvae PED6 lipid processing, fluorescence scoring; screened at 20 µM (by protocol)
Method in brief: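 system = live zebrafish larvae aged 5-7 days, whole organism | probe or stimulus = ingested quenched lipid PED6 at 100 nM | doses = 20 µM single dose | timing = overnight exposure | detection = fluorescence microscopy with visual scoring of gall bladder and intestine | read-out = visual per-well fluorescence inhibition score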

[9] = loss of swimming-algae plug formation – whole organism, Chlamydomonas reinhardtii, WT vs cilia-less mutant, absorbance, 96-well, primary screen (AID 463189;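 active = inhibition at or above 50% relative to wild type and mutant plate controls; inactive = inhibition below 50%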;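 note: 0% = wild type cc124 cells in DMSO and 100% = ciliumless bld1 mutant cells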); settings: Chlamydomonas reinhardtii gravitaxis, OD600 absorbance, 2 days; at 10 µM; stronger effect = higher value
[10] = measured here: cell density z-score
[11] = measured here: nuclear c-Myc green intensity z-score
[12] = measured here: nuclear pErk red intensity z-score, stronger effect = higher value

Dual specificity protein phosphatase 6 (Homo sapiens), sequence (Q16828 whole entry, looked up): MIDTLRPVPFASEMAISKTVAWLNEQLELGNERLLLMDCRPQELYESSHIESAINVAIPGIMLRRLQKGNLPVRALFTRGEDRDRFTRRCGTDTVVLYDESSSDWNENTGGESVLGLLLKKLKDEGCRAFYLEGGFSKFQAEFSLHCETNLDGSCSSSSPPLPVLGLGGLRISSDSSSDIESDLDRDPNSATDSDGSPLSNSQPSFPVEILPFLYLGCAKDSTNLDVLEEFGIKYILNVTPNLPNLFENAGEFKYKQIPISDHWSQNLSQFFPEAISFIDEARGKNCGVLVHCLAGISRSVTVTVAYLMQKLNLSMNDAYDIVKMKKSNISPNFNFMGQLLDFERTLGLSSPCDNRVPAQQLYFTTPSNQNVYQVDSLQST
Voltage-gated potassium channel subunit beta-2 (Rattus norvegicus), sequence (P62483 whole entry, looked up): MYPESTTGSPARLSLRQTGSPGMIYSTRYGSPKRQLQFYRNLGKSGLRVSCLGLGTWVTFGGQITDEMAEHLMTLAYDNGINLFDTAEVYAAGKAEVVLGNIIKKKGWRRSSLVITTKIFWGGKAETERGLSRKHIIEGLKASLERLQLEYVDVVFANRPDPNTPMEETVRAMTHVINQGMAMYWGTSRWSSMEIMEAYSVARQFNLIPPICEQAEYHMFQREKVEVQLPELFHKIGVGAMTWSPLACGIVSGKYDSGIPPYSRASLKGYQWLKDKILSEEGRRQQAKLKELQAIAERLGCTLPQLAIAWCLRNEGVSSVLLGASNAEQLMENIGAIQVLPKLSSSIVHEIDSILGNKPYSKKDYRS
Alpha-2C adrenergic receptor (Homo sapiens), sequence (P18825 whole entry, looked up): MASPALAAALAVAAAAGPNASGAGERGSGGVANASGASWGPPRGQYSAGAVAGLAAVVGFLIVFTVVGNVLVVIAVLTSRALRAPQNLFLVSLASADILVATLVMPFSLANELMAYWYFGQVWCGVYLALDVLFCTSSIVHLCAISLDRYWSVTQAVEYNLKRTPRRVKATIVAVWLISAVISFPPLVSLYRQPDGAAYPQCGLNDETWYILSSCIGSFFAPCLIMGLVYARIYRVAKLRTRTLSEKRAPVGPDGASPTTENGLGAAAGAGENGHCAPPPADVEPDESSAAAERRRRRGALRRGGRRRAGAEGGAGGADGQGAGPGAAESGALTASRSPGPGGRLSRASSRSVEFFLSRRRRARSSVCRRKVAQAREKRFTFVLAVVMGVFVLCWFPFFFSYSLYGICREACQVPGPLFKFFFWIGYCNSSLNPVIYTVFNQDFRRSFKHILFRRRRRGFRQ

| Compound | cell count [1] | inhibition [1] | inhibition [2] | nuclei count [2] | z-score [3, 10] | z-score [3, 11] | z-score [3, 12] | inhibition [4] | fluorescence slope [5] | NADPH fluorescence slope [6] | slope [7] | outcome [8] | inhibition [9] |
| --- | --- | --- | --- | --- | --- | --- | --- | --- | --- | --- | --- | --- | --- |
| CC1(C)CC(=O)C2=C(C1)N(Cc1ccco1)C(=O)C2(NC(=O)c1cccnc1)C(F)(F)F (stereo unspecified) | 499 | -8.6% (inactive) | -131% (inactive) | 136% | -1.48 | -1.13 | 0.615 | 3.5% (inactive) | -0.492 (inactive) | -6.7e-05 (inactive) | 0.00643 (inactive) | inactive | 0.823% (inactive) |
| COc1cccc(COc2nc3c(c(=O)n(C)c(=O)n3C)n2C)c1 | 456 | -4.5% (inactive) | -99.3% (inactive) | 164% | -0.352 | 0.147 | -0.806 | -7.28% (inactive) | -0.325 (inactive) | -1.3e-06 (inactive) | 0.00578 (inactive) | inactive | 5.71% (inactive) |
| CC(=O)c1c(N)nc2n(c1=O)CCCCC2 | 354 | -4.7% (inactive) | -5.5% (inactive) | 162% | 0.366 | 0.179 | 0.934 | 9.42% (inactive) | -0.392 (inactive) | -0.000138 (inactive) | 0.0044 (inactive) | inactive | 24.2% (inactive) |
| COc1cc(/C=N/O)ccc1OCc1ccc(C(=O)O)cc1 | 587 | -21.9% (inactive) | -51.1% (inactive) | 154% | -1.09 | 0.882 | 0.52 | -0.608% (inactive) | -0.357 (inactive) | -5.9e-05 (inactive) | 0.00492 (inactive) | inactive | -7.38% (inactive) |
| CCNc1nc(NC(C)C)nc(N(C#N)C(C)C(=O)N(C)C)n1 (stereo unspecified) | 330 | -31.8% (inactive) | -39.6% (inactive) | 134% | -0.102 | -1.64 | 0.749 | -12.3% (inactive) | -0.445 (inactive) | -0.000124 (inactive) | 0.00585 (inactive) | inactive | 19.9% (inactive) |
| O=C1CCC(=O)N1CN(C(=O)c1ccco1)c1ccc(Cl)c(Cl)c1 | 481 | 1.1% (inactive) | -72.5% (inactive) | 125% | -1.21 | 0.938 | 0.134 | -3.5% (inactive) | -0.562 (inactive) | -2.3e-05 (inactive) | 0.00659 (inactive) | inactive | -12.3% (inactive) |
| Cc1ccsc1C1NC(=O)c2c(sc3c2CCCC3)N1 (stereo unspecified) | 584 | -31.7% (inactive) | -31.6% (inactive) | 166% | -1.62 | -0.46 | 1.02 | -18.6% (inactive) | -0.411 (inactive) | -3.5e-05 (inactive) | 0.00518 (inactive) | inactive | 22.5% (inactive) |
| CCCOc1ccc(N2C(=O)CC(N(Cc3ccc(S(N)(=O)=O)cc3)C(=O)CC)C2=O)cc1 (stereo unspecified) | 441 | -4.6% (inactive) | -308% (inactive) | 184% | -0.613 | 0.516 | 0.905 | -7.28% (inactive) | -0.326 (inactive) | 1.9e-05 (inactive) | 0.00479 (inactive) | inactive | 2.36% (inactive) |
| CCOc1nc(Oc2cccc(C(=O)O)c2)nc(Oc2cccc(C(=O)O)c2)n1 | 627 | -14.8% (inactive) | -46.5% (inactive) | 182% | 0.0666 | 0.636 | -0.0605 | -1.12% (inactive) | -0.538 (inactive) | -3.4e-05 (inactive) | 0.00497 (inactive) | inactive | 6.3% (inactive) |
| CSc1nnc(C)c(=O)[nH]1 | 627 | 3.2% (inactive) | -23.8% (inactive) | 149% | 0.361 | -1.1 | -0.0421 | -1.12% (inactive) | -0.463 (inactive) | -0.000266 (inactive) | 0.00552 (inactive) | inactive | 6% (inactive) |
| COc1ccccc1N1CCN(CCOc2c(OC)cccc2OC)CC1 | 492 | -10.5% (inactive) | -105% (inactive) | 116% | -1.56 | 1.65 | 0.711 | -3.98% (inactive) | -0.469 (inactive) | -0.000262 (inactive) | 0.00445 (inactive) | inactive | -3.94% (inactive) |
| Clc1ccc(-c2nn3c(-c4cccc(Cl)c4)nnc3s2)cc1 | 603 | -0.1% (inactive) | -90.1% (inactive) | 150% | -0.779 | 0.764 | -0.704 | -2.47% (inactive) | -0.42 (inactive) | -9.2e-05 (inactive) | 0.00631 (inactive) | inactive | 33% (inactive) |
| C=COC(=O)CSc1nc(-c2cccs2)ccc1C#N | 659 | -10.8% (inactive) | -26.9% (inactive) | 152% | -1.42 | 1.7 | 0.138 | -5.62% (inactive) | -0.385 (inactive) | -2.3e-06 (inactive) | 0.0065 (inactive) | inactive | 8.37% (inactive) |
| NS(=O)(=O)c1ccc(-c2ccc(C=NC3CCS(=O)(=O)C3)o2)cc1 (stereo unspecified) | 576 | 0.1% (inactive) | -53.9% (inactive) | 94% | -1.97 | 0.0247 | 1.53 | -4.7% (inactive) | -0.59 (inactive) | -5.6e-05 (inactive) | 0.00467 (inactive) | inactive | -10.3% (inactive) |
| CNc1oc(-c2ccc(Cl)cc2)nc1C#N | 444 | -4.2% (inactive) | -114% (inactive) | 169% | -1.3 | -0.483 | -0.6 | 6.04% (inactive) | -0.263 (inactive) | -4.5e-06 (inactive) | 0.00621 (inactive) | inactive | 7.15% (inactive) |
| Cc1cc(=O)oc(C)c1C(=O)N[C@@H]1CCCCNC1=O | 433 | -2.4% (inactive) | -137% (inactive) | 150% | 0.96 | -0.243 | -0.864 | -8.27% (inactive) | -0.423 (inactive) | -6.9e-05 (inactive) | 0.00507 (inactive) | inactive | -3.12% (inactive) |
| COC(=O)C1=C(C)N=C2SC(C)C(=O)N2C1c1cccc(F)c1 (stereo unspecified) | 346 | -0.4% (inactive) | -96.3% (inactive) | 129% | 0.762 | -0.181 | -0.313 | 12.3% (inactive) | -0.485 (inactive) | -4.6e-05 (inactive) | 0.00444 (inactive) | inactive | -8.16% (inactive) |
| CC1CN(C2CCN(C(=O)COc3ccccc3)CC2)CC(C)O1 (stereo unspecified) | 357 | -12.6% (inactive) | -160% (inactive) | 111% | -0.694 | 1.72 | -2.62 | 1.75% (inactive) | -0.455 (inactive) | -1.3e-05 (inactive) | 0.00556 (inactive) | inactive | -3.28% (inactive) |
| CCC1SC(N)=NC1=O (stereo unspecified) | 522 | -23.4% (inactive) | -58.7% (inactive) | 182% | -1.82 | 1.35 | 1.78 | -15% (inactive) | -0.405 (inactive) | -7.4e-05 (inactive) | 0.00536 (inactive) | inactive | 13.5% (inactive) |
| CCOC(=O)c1[nH]c2ccc(OC)cc2c1C | 547 | -3.8% (inactive) | -0.1% (inactive) | 171% | -0.421 | -0.589 | 0.677 | -12.3% (inactive) | -0.361 (inactive) | -2.9e-05 (inactive) | 0.0043 (inactive) | inactive | 1.77% (inactive) |
| Cn1c(NCCN2CCCCC2)cc(=O)n(C)c1=O | 625 | 4.3% (inactive) | -24.8% (inactive) | 125% | 1.35 | -0.0759 | -0.233 | -1.12% (inactive) | -0.492 (inactive) | -0.000171 (inactive) | 0.00437 (inactive) | inactive | 9.26% (inactive) |
| CC(C)(C)C1CCC2(CC1)C(C#N)=C(SCC(=O)Nc1ccccc1)NC(=O)C2C#N (stereo unspecified) | 390 | -3.7% (inactive) | -138% (inactive) | 85.7% | -1.51 | -1.06 | -0.683 | 9.39% (inactive) | -0.461 (inactive) | 9.2e-06 (inactive) | 0.0063 (inactive) | inactive; toxic | 10.8% (inactive) |
| O=C(NCc1ccccc1)c1ccc(=O)[nH]n1 | 328 | -0.3% (inactive) | -132% (inactive) | 98.8% | -0.814 | 0.951 | -1.98 | 11.3% (inactive) | -0.456 (inactive) | -0.00047 (inactive) | 0.00499 (inactive) | inactive; toxic | -6.14% (inactive) |
| CCOc1ccc(C2C(C#N)=C(N)SC(N)=C2C#N)cc1OC | 654 | -21.3% (inactive) | 22.8% (inactive) | 177% | 0.539 | -1.2 | 0.0794 | -3.95% (inactive) | -0.291 (inactive) | -3e-05 (inactive) | 0.00675 (inactive) | inactive | 5.29% (inactive) |
| CCOC(=O)CSc1nc2sc3c(c2c(=O)[nH]1)CC(C)(C)OC3 | 583 | -40.2% (inactive) | 18.3% (inactive) | 123% | -1.86 | 1.97 | -0.11 | 7.48% (inactive) | -0.519 (inactive) | -0.000112 (inactive) | 0.0047 (inactive) | inactive | -8.53% (inactive) |
| Cn1c(SCC(=O)NCc2ccccc2)nc2ccccc21 | 325 | 1.6% (inactive) | -60.9% (inactive) | 79.7% | 0.441 | 2.21 | -0.441 | 3.66% (inactive) | -0.364 (inactive) | -2.1e-05 (inactive) | 0.00569 (inactive) | inactive; toxic | 26.1% (inactive) |
| Clc1ccc(-c2cn3c(n2)CCC3)cc1 | 567 | -16.9% (inactive) | 0.7% (inactive) | 171% | -1.6 | 1.21 | 1.33 | -6.86% (inactive) | -0.504 (inactive) | -9.3e-05 (inactive) | 0.00501 (inactive) | inactive | 3.42% (inactive) |
